# Assay results pooled from the literature.
# Lines come from different studies, so protocols differ.
# Target: Serine/threonine-protein kinase Chk1 (CHEK1, Homo sapiens, UniProt O14757)
# Residues used in one study (O14757 1-476): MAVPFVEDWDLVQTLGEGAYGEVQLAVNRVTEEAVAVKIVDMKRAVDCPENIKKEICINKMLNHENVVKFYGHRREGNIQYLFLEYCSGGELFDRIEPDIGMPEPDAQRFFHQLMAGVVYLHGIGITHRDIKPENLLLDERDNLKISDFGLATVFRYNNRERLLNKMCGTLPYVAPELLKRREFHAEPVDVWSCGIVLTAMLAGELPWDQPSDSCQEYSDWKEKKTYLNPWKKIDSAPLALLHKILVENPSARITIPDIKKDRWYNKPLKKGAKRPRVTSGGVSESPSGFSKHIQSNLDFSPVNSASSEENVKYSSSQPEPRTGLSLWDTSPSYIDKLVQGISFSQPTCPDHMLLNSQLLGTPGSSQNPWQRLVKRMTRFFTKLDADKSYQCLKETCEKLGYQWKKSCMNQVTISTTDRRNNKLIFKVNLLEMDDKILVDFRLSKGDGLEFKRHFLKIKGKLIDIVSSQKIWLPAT
SMILES,observed,mode,method,concentration,quantity,result
C#Cc1cnc(Nc2ccnc(CO)c2)nc1Nc1ccccc1S(C)(=O)=NC#N (stereo not drawn),cell-free assay,,,1 µM,remaining signal,38%
CC#CC(=O)N1CCC[C@H]1c1nc(-c2ccc(C(=O)Nc3ccccn3)cc2)c2c(N)nccn12,enzyme activity,inhibitor,,1 µM,inhibition,20%
CCCCC(=O)Nc1ccc(-c2ccc3ncn(CCC)c(=O)c3c2)cn1,binding,,competition with immobilised ligand,0.5 µM,remaining binding,86%
C=CC(=O)N1CCC[C@@H](n2nc(-c3ccc(Oc4ccccc4)cc3)c3c(N)ncnc32)C1,enzyme activity,inhibitor,,1 µM,inhibition,10%
COc1ccc2oc(-c3ccc4nc(N)oc4c3)c/c(=N\c3ccccc3NC(=O)CCN)c2c1,binding,,,1 µM,remaining binding,87%
C[C@H]1CC[C@H](n2c3cnccc3c3cnc(Nc4ccc5c(n4)CCN(C(=O)CO)C5)nc32)CC1,cell-free assay,,,1 µM,remaining signal,93%
C1=C/COCc2cc(ccc2OCCN2CCCC2)Nc2nccc(n2)-c2cccc(c2)COC/1,cell-free assay,,,0.1 µM,remaining signal,100%
N#Cc1ccc(NC(=O)Nc2ccccc2)cc1,cell-free assay,,competition with immobilised ligand,25 µM,remaining binding,91%
COc1ccc2[nH]c3c4[nH]c5ccc(OC)cc5c4c4c(c3c2c1)C(=O)NC4=O,binding,,,1 µM,remaining binding,12%
